# Source: PubChem BioAssay (several laboratories)
# Only some compounds are listed: those with a hit (about 1.6% of all), similar ones and a draw of the others.
# PKA-R2B activ – activates the human PKA-R2B holoenzyme complex | P22694+P31323 | PKA-R2B holoenzyme dissociation, Cy5-IP20 fluorescence polarization; R2B truncated from residue 108, S112A mutant; 0% DMSO only, 100% 113 µM cGMP | AID 504700 | actives 0.079% (n = 340,000) | activation, % at 11.4 µM;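 active means activation above a cutoff set at the mean over all compounds plus 3 SD, cut at about 18% in these data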;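 further: higher means more holoenzyme dissociation and a rise in polarization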
# PKA-R1A activ – activates the PKA-R1A holoenzyme complex | PKA-R1A dissociation, Cy5-IP20 fluorescence polarization; scaled: DMSO 0%, 113 µM cGMP 100% | activation, % at 11.4 µM | actives 0.083% (n = 340,000);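 active means percent activation above the mean of all tested compounds plus 3 SD, cut at about 19% in these data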;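 further: higher means more PKAc released from R1A so a rise in polarization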
# NR2E3 ag-1 – activates human NR2E3 receptor; CHO-S Gal4-NCOR/VP16-NR2E3 two-hybrid, luciferase; inhibition of corepressor binding, % at 3.98 µM; AID 602229; actives 0.35% (n = 360,000);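 active means inhibition above the mean of all tested compounds plus 3 SD, cut at about 70% in these data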;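 further: 0% = DMSO with NR2E3 transfected cells and 100% = cells lacking NR2E3 construct; higher means lower luciferase signal from less NR2E3 corepressor binding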
# NR2E3 ag-2 – NR2E3 (human) agonism; Q9Y5X4; GST-NR2E3/biotin-RetCOR TR-FRET, 1536-well; inhibition of corepressor binding, % at 4.78 µM; actives 0.12% (n = 320,000);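 active means percent inhibition above the cutoff of mean plus 3 SD of all tested compounds, set per screening campaign, cut at about 20% in these data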;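 further: 0% = DMSO wells and 100% = biotin wells as full block of FRET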
#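 system = GST-tagged NR2E3 plus biotinylated RetCOR corepressor | input = 1.35 nM GST-NR2E3 | also added = 7 nM biotin-RetCOR | schedule = 5 h incubation at 4 °C | measured by = TR-FRET with europium anti-GST and streptavidin-D2, 340 nm excitation | read-out = percent loss of FRET ratio relative to control wells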
# PG9 binder – binds the HIV-1 gp120 antibody PG9; actives 0.43% (n = 360,000); TR-FRET gp120-PG9 antibody binding; inhibition, % at 6.7 µM; in the data active means inhibition above about 8.5%
# Rev-erbA mod – modulates human Rev-erb alpha binding to DNA. Rev-erbα–FITC-DNA binding, fluorescence polarization, 90 min. activity, % at 10 µM. actives 0.79% (n = 370,000). AID 1259318;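 active means activity above about 14%, limit read from the data; passing the limit was not always enough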;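 further: 0% = DMSO wells with 35 nM protein and 100% = DMSO wells with 750 nM protein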
# Target sequence (P20393 whole entry, looked up): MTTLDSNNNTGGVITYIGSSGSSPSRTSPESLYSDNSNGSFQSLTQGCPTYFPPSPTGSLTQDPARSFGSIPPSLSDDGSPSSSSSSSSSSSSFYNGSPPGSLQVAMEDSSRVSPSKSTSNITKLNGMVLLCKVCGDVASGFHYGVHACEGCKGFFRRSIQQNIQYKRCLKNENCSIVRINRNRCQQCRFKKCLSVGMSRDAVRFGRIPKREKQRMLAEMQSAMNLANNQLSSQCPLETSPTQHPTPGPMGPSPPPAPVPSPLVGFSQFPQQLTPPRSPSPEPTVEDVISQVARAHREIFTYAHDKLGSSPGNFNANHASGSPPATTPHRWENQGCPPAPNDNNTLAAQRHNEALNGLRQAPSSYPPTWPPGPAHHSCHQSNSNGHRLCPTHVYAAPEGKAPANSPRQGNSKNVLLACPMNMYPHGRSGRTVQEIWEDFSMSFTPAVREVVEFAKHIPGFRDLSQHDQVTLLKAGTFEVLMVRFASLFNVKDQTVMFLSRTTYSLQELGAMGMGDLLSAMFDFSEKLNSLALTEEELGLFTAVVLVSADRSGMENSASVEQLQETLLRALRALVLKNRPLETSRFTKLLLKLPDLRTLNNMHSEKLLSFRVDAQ
# PG9 binder conf – PG9 antibody binding, confirmed | shares compounds with PG9 binder | TR-FRET PG9 antibody binding, biochemical | inhibition, % at 6.7 µM | actives 90% (n = 1,500) | AID 651571; in the data active means inhibition above about 9%
# PGV04 Ab binding – PGV04 control antibody binding, counter-screen; shares compounds with PG9 binder; TR-FRET PGV04 antibody-gp120 binding, biochemical; inhibition, % at 6.7 µM; actives 95% (n = 1,500); AID 651604; in the data active means inhibition above about 9.5%
# PG9 bind DR – PG9 antibody binding, dose response; IC50, µM; shares compounds with PG9 binder; 95 tested, under 10 active; TR-FRET PG9 antibody-gp120 binding inhibition; in the data active means IC50 below about 10 µM
# PGV04 DR counter – PGV04 binding, dose response counter-screen. IC50, µM. actives 20% (n = 95). TR-FRET binding to control antibody PGV04. AID 651937. shares compounds with PG9 binder
# PG126 binding DR – binds control antibody PG126 in PG9 counter-screen; TR-FRET binding to antibody PG126, counterscreen; actives 20% (n = 95); shares compounds with PG9 binder; IC50, µM; AID 651939
# Rev-erbA confirm – confirmation of modulators of human Rev-erb alpha DNA binding; activation, % at 25 µM; shares compounds with Rev-erbA mod; actives 61% (n = 3,000); Rev-erb alpha FITC-DNA binding, fluorescence polarization, 90 min; AID 1259319;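 active means activation at or above a set limit, or at least 3 SD above the negative control mean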;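 further: 0% = 35 nM protein with DMSO and 100% = 750 nM protein high control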
# RORg DNA counter – RORgamma DNA-binding activity, dose-response counter-screen; shares compounds with Rev-erbA mod; purified RORgamma protein-FITC-DNA binding, fluorescence polarization; IC50, µM; actives 8% (n = 910);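 active means Compounds whose fitted half-maximal concentration for disrupting protein-DNA binding is below 10 micromolar; the record names Rev-erb in its text, so the target is in doubt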
# * = called active by the depositor; i = inactive; · = no result given. Unless noted, no stated cut-off is given here; in the data, active means IC50 below about 9 µM; inactive means the rest.
SMILES,PKA-R2B activ,PKA-R1A activ,NR2E3 ag-1,NR2E3 ag-2,PG9 binder,Rev-erbA mod,PG9 binder conf,PGV04 Ab binding,Rev-erbA confirm,others
Cc1c(C(=O)N2CCN(c3ccccn3)CC2)sc2ncnc(N3CCN(c4ccccc4)CC3)c12,4,12,12,4,1,0,·,·,·,
COc1ccc2nc(C)cc(SCC(NC(C)=O)C(=O)OC(C)C)c2c1 (configuration not stated),3,12,-19,1,0,-3,·,·,·,
COc1ccc2c(C)cc(SCC(=O)Nc3ncc(Cl)cc3Cl)nc2c1,-7,-15,-4,0,14*,119*,37*,53*,56*,RORg DNA counter=>40
CC(C)c1nc(N(C)S(C)(=O)=O)nc(-c2ccc(F)cc2)c1/C=C/[C@@H](O)C[C@@H](O)CC(=O)O,·,·,·,·,·,1,·,·,·,
Cc1cc(OCC(=O)NCCc2ccc(S(N)(=O)=O)cc2)c2c(C)c(C)c(=O)oc2c1,-8,-7,-3,1,10*,6,14*,25*,·,
COc1ccc(C2=NN(C(=O)CSc3ncccn3)C(c3ccc(OC)cc3)C2)cc1 (configuration not stated),-9,0,-23,3,-2,-3,·,·,·,
O=C(COC(=O)c1ccccc1C(=O)c1ccc(Cl)cc1)NC(c1ccccc1)c1ccccc1,2,5,8,1,17*,35*,25*,47*,9,
CCCCCOc1ccc(/C=N/NC(=O)CSc2nnc(-c3ccc(OC)cc3)n2-c2ccc(C)cc2)cc1,·,·,·,·,·,-12,·,·,·,
CC(=O)c1sc(NC(=O)COc2ccc(Br)cc2)nc1C,-8,1,-56,0,18*,43*,21*,60*,49*,RORg DNA counter=>40
CCCC/C=C1/[C@@H](CC)N(Cc2ccc(OC)cc2OC)C2=N[C@@H](c3ccccc3)CC(=O)N21,·,·,·,·,·,0,·,·,·,
O=C(COc1ccccc1)Nc1nc2cc3c(cc2s1)OCO3,-3,-23,-46,1,21*,41*,33*,46*,15,
O=C(NCc1cccnc1)c1ccccc1NS(=O)(=O)c1ccccc1,5,6,-15,4,11*,2,9.5*,19*,·,
COc1cccc(Cn2cc(COC(=O)NCC(C)C)nn2)c1,·,·,·,·,·,3,·,·,·,
CCOC(=O)Nc1ccc2c(COC(=O)CNS(=O)(=O)c3cccc(Br)c3)cc(=O)oc2c1,-8,-13,-10,10,39*,76*,32*,37*,43*,
Cc1ccccc1NC(=O)CSc1nnc(-c2ccccc2)n1-c1ccccc1,9,11,0,7,37*,37*,4,6,21*,
O=C(Nc1nc(=O)c2ccccc2s1)c1ccc(Cl)cc1,-1,-14,-6,1,25*,78*,50*,68*,107*,RORg DNA counter=>40
COc1ccc(-c2cc(-c3ccccc3)c(C#N)c(SCC(=O)O)n2)cc1,-4,1,-17,0,1,2,·,·,·,
COC(=O)[C@]12C[C@H](CC(=O)NCCc3ccccc3OC)C(=O)N(CCC3=CCCCC3)C1=C[C@H](C(C)C)O[C@@H]2C1CC1,·,·,·,·,·,0,·,·,·,
COc1ccc2nc(SC)c(C#N)cc2c1,-8,1,-2,0,13*,42*,26*,58*,47*,RORg DNA counter=>40
COc1ccc(-c2cc(-c3ccc(Br)cc3)nc3ncnn23)cc1OC,-8,-8,16,7,13*,25*,12*,20*,8,
CCOC(=O)CSc1nc2cc3c(cc2cc1C#N)OCO3,0,-8,-136,-1,49*,66*,44*,62*,36*,RORg DNA counter=>40
CCN1CCCCC(NC(=O)c2cccc(C(F)(F)F)c2)C1=O (configuration not stated),·,·,·,·,·,-4,·,·,·,
O=C(OCCN1C(=O)c2cccc3c(N4CCOCC4)ccc(c23)C1=O)c1cccc(Cl)c1,·,·,·,0,·,·,·,·,·,
O=C(NC1CCCCN(Cc2cccc(C(F)(F)F)c2)C1=O)c1ccc(F)cc1 (configuration not stated),·,·,·,·,·,-1,·,·,·,
Nn1c(SCC(=O)Nc2cccc3ccccc23)nnc1-c1cc(-c2ccccc2)n[nH]1,·,·,·,·,·,-2,·,·,·,
SMILES,PKA-R2B activ,PKA-R1A activ,NR2E3 ag-1,NR2E3 ag-2,PG9 binder,Rev-erbA mod,PG9 binder conf,PGV04 Ab binding,Rev-erbA confirm,others
C#CCn1c(=NC(=O)c2ccc(Br)s2)sc2cccc(OC)c21,-7,13,-71,-23,11*,27*,15*,26*,43*,RORg DNA counter=i
O=C(Cn1nc2sc3ccccc3n2c(=O)c1=O)c1cccs1,·,·,24,-2,0,4,·,·,·,
O=C(CNC(=O)c1sc2ccccc2c1Cl)Nc1ccccc1F,-1,-7,-44,6,12*,44*,17*,32*,10,
O=C(N/N=C/c1ccccn1)c1cc(-c2ccncc2)nc2ccccc12,6,4,-22,3,15*,3,19*,34*,·,
CCOC(=O)[C@@]12CCCC=C1N(CCc1ccc(Cl)cc1)C(=O)[C@H]2CC(=O)NCC12CC3CC(CC(C3)C1)C2,·,·,·,·,·,4,·,·,·,
CC1(C)CC2CN(Cc3ccccc3)S(=O)(=O)N2C1 (configuration not stated),·,·,·,·,·,-1,·,·,·,
CCN(CC)CCCN=Cc1c(-c2ccccc2)[nH]n(-c2nc3ccccc3s2)c1=O,1,-13,-11,1,1,2,·,·,·,
C[C@]12c3[nH]c4ccccc4c3CCN1C(=O)C(CC(=O)NCCCn1ccnc1)C[C@@H]2C(=O)N1CCOCC1 (some centres not stated),4,3,-23,·,15*,-4,6,9.3*,·,
